# Experimental data from different studies.
# Each line is one published result; the experiments were not run side by side.
# Target: Serine/threonine-protein kinase MRCK beta (CDC42BPB, Homo sapiens, UniProt Q9Y5S2)
Compound,effect on,mode,technique,tested at,endpoint,result
CCCCNc1ncc2c(-c3ccc(F)cc3)nn(C[C@H]3CC[C@H](N)CC3)c2n1,target engagement in cells,inhibitor,chemoproteomics,20 mM,inhibition,3.6%
CC/C(=N\NC(=O)NCc1cccc(O)c1)c1ccc(O)c(C)c1O,enzyme activity,inhibitor,,0.1 µM,inhibition,84.3%
CNC(=O)c1cc(Oc2ccc(NC(=O)Nc3ccc(Cl)c(C(F)(F)F)c3)cc2)ccn1,enzyme activity,inhibitor,,0.3 µM,inhibition,12%
COc1cc2ncnc(Nc3ccc(Oc4ccccc4)c(C)c3C)c2cc1OC,enzyme activity,inhibitor,,1 µM,inhibition,2%
Cc1ccc(NC(=O)c2ccc(C)c(C(F)(F)F)c2)cc1C#Cc1nn(C2CCC(O)CC2)c2ncnc(N)c12 (centres unmarked),cell-free assay,,,10 µM,remaining signal,87%
O=C(Nc1cccnn1)N1CCC(=Cc2cccc(Oc3ccc(C(F)(F)F)cn3)c2)CC1,cell-free assay,,competition with immobilised ligand,1 µM,remaining binding,100%
Cc1cc(NC(=O)c2cccc3cc(-c4cccc5[nH]nc(N)c45)ccc23)ccc1F,enzyme activity,inhibitor,,0.1 µM,activity vs control,100%
Cc1nc(N2CC[C@@H](O)C2)ncc1-c1cc(C(F)(F)F)cc2[nH]ncc12,cell-free assay,,competition with immobilised ligand,1 µM,remaining binding,100%
CCCOc1ccc(OC)c(F)c1C(=O)c1ccc(C(=O)N[C@@H]2CNC[C@H]2NC(=O)c2ccc3[nH]ncc3c2)cc1,enzyme activity,inhibitor,,0.1 µM,remaining activity,34%
Cc1ccc(Nc2nccc(N(C)c3ccc4c(C)n(C)nc4c3)n2)cc1S(N)(=O)=O,enzyme activity,inhibitor,,0.3 µM,inhibition,9%
O=C(NC[C@@H]1[C@H]2CN(C(=O)OCc3cc(C(F)(F)F)cc(C(F)(F)F)c3)C[C@@H]12)c1ccc2[nH]nnc2c1,cell-free assay,,competition with immobilised ligand,1 µM,remaining binding,100%
O=C(Nc1cnn(-c2csc(C(=O)NC3COC3)c2)c1)Nc1ccccc1Cl,enzyme activity,inhibitor,,5 µM,remaining activity,97.1%
O=C1NC(=O)c2cc(Nc3ccc(F)cc3)c(Nc3ccc(F)cc3)cc21,cell-free assay,,,0.5 µM,remaining signal,100%
Cc1c(C(=O)O)cc(-c2ccc(C3CCNCC3)cc2)c2ccc(-c3ccc(C(F)(F)F)cc3)cc12,cell-free assay,,competition with immobilised ligand,1 µM,remaining binding,100%
Cc1ccc(C(=O)Nc2ccc(CN3CCN(C)CC3)c(C(F)(F)F)c2)cc1C#Cc1cnc2cccnn12,enzyme activity,inhibitor,,23.5 nM,remaining activity,95%
CCOC(=O)c1cc2cc(-c3cc(C(=O)NCc4ccc(C(=O)O)cc4)nn3C)ccc2[nH]1,cell-free assay,,competition with immobilised ligand,0.1 µM,remaining binding,88%
CC(C)(C)c1nc2c(s1)c1nc(N)ncc1c1ccc(NS(=O)(=O)c3c(F)cccc3F)c(F)c12,enzyme activity,inhibitor,radiometric,1 µM,remaining activity,100%
CCCS(=O)(=O)Nc1ccc(F)c(C(=O)c2c[nH]c3ncc(-c4ccc(Cl)cc4)cc23)c1F,enzyme activity,inhibitor,,1 µM,inhibition,< 10%
O=C1c2ccccc2-c2n[nH]c3cccc1c23,enzyme activity,inhibitor,,0.5 µM,activity vs control,97.2%
O=C(NS(=O)(=O)c1ccc(NCC2CCOCC2)c([N+](=O)[O-])c1)c1ccc(N2CCN(Cc3ccc(C(F)(F)F)cc3-c3ccc(Cl)cc3)CC2)cc1Oc1cnc2[nH]ccc2c1,cell-free assay,,competition with immobilised ligand,1 µM,remaining binding,94%
Nc1ncnc2occ(-c3ccc(NC(=O)Nc4cc(C(F)(F)F)ccc4F)cc3)c12,enzyme activity,inhibitor,,20 µM,remaining activity,33%
CCN(CC)CCNC(=O)c1c(C)[nH]c(/C=C2\C(=O)Nc3ccc(F)cc32)c1C,enzyme activity,inhibitor,,0.3 µM,inhibition,8%
CS(=O)(=O)c1cc(C2(NC(=O)c3cncc4c3cnn4-c3ccc(F)cc3)CC2)ccn1,cell-free assay,,competition with immobilised ligand,1 µM,remaining binding,100%
Oc1cccc(-c2nc(N3CCOCC3)c3oc4ncccc4c3n2)c1,cell-free assay,,,0.5 µM,remaining signal,99.4%
CN(c1ccnc(CNc2nc(Nc3ccc4c(c3)CC(=O)N4)ncc2C(F)(F)F)n1)S(C)(=O)=O,cell-free assay,,competition with immobilised ligand,1 µM,remaining binding,100%
O=c1cc(-c2cccc3c2Sc2ccccc2S3)oc(N2CCOCC2)c1,enzyme activity,inhibitor,,0.5 µM,remaining activity,103%
